Results on nine molecules are retold here after ChEMBL document CHEMBL1123507, “Antipicornavirus activity of substituted phenoxybenzenes and phenoxypyridines” (J Med Chem, 1986).

In one data set the test system is HeLa. As to the kind of experiment: Cytotoxicity concentration in HeLa cells. It is filed as cell-based. The settings on record: human. The gist of the method: (§1)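 HeLa monolayers were seeded at (1.0-1.3) × 10^5 cells/well, grown 24 h at 36 °C in 5% CO2 to 60–75% cover, then refed with maintenance medium (1-2% heat-inactivated FCS) containing two-fold serial compound dilutions made from a 200 μg/mL stock in Me2SO/medium, with final Me2SO ≤0.1%. Cells were challenged with 10-100 TCID50 virus, and CPE was read microscopically at 48 and 72 h. MIC50 was the lowest concentration giving ≥50% CPE reduction versus virus control. Cytotoxicity was the lowest concentration causing cell death, a growth change or a morphology change in uninfected cultures.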

The test system of data set [1] is Coxsackievirus. As to the kind of experiment: Ratio of the MIC50 of 6-(4-Nitro-phenoxy)-nicotinonitrile compared to compound obtained in the same test for coxsackie A21. It is filed as functional. An outline of the steps:
(§2)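 Relative activity was calculated as the MIC50 of the positive control 5-cyano-2-(4-nitrophenoxy)pyridine divided by the MIC50 of the test compound. Both were measured in parallel in the same HeLa CPE test (48/72 h microscopic reading) against RV-1A, RV-2 or coxsackievirus A21.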

The test system of data set [2] is Coxsackievirus. Briefly: Lowest concentration to reduce viral effect by 50% or more against coxsackie virus A21. It is filed as functional. An outline of the steps:
as §1

In data set [3] the test system is Enterovirus. As to the kind of experiment: Lowest concentration to reduce viral effect by 50% or more against Rhinovirus (RV)-2. It is filed as functional. An outline of the steps: as §1
Data set [4] concerns Enterovirus. Briefly: Ratio of the MIC50 of 6-(4-Nitro-phenoxy)-nicotinonitrile compared to compound obtained in the same test for Rhinovirus (RV)-2. It is filed as functional. The gist of the method: as §2
In data set [5] the test system is Enterovirus. As to the kind of experiment: Lowest concentration to reduce viral effect by 50% or more against Rhinovirus (RV)-1A. It is filed as functional. An outline of the steps: as §1
For data set [6], the system named is Enterovirus. Briefly: Ratio of the MIC50 of 6-(4-Nitro-phenoxy)-nicotinonitrile compared to compound obtained in the same test for Rhinovirus (RV)-1A. It is filed as functional. An outline of the steps: as §2
Data set [7] concerns Enterovirus. Briefly: Compound was evaluated for inhibition of rhinovirus RV-Hanks 75%. It is filed as functional.
For data set [8], the system named is Enterovirus. As to the kind of experiment: Compound was evaluated for inhibition of rhinovirus RV-Hanks at a dose of 50 ug/mL by < 50%. It is filed as functional.

≈ marks a conversion by molar mass, not a printed value.

In the data set on HeLa, `COc1ccc(Oc2ccc([N+](=O)[O-])cc2C#N)cc1` yielded a Toxicity of 93 µM. Besides, the Relative activity in the data set on Coxsackievirus [1] was 2.2; with Enterovirus [4], 2.2; in the data set on Enterovirus [6], 0.56. Moreover, the MIC50 in the data set with Coxsackievirus [2] turned out to be 5.7 µM (≈ 1.54 µg/mL); with Enterovirus [3], 11.6 µM (≈ 3.13 µg/mL); in the data set with Enterovirus [5], 46.3 µM (≈ 12.5 µg/mL).
`N#Cc1cc([N+](=O)[O-])ccc1Oc1ccccc1Br` registered a Toxicity in the data set with HeLa of more than 31 µM. For the same molecule, the Relative activity was determined as 3.3 in the data set on Coxsackievirus [1], 11.1 in the data set on Enterovirus [4] and 12.9 in the data set on Enterovirus [6]. The MIC50 in the data set with Coxsackievirus [2] is 0.41 µM (≈ 0.131 µg/mL); against Enterovirus [3], 0.94 µM (≈ 0.3 µg/mL); with Enterovirus [5] it was 1.6 µM (≈ 0.511 µg/mL).
The molecule `N#Cc1cc([N+](=O)[O-])ccc1Oc1cccc(Cl)c1` yielded a Toxicity in the data set on HeLa of more than 91 µM. Also, the Relative activity is given as 11.8 with Coxsackievirus [1], 44.7 in the data set with Enterovirus [4] and 23.6 with Enterovirus [6]. For the same molecule, the MIC50 with Coxsackievirus [2] was found to be 1.1 µM (≈ 0.302 µg/mL); in the data set on Enterovirus [3], 0.58 µM (≈ 0.159 µg/mL); with Enterovirus [5] it was 1.1 µM (≈ 0.302 µg/mL).
Molecule `N#Cc1cc([N+](=O)[O-])ccc1Oc1ccc(Cl)cc1Cl` had a Toxicity in the data set with HeLa of more than 324 µM. The Relative activity with Coxsackievirus [1] came out at 13.3; in the data set with Enterovirus [4], 49.8; in the data set with Enterovirus [6] it was 85.6. Also, the MIC50 against Coxsackievirus [2] turned out to be 3.9 µM (≈ 1.21 µg/mL); in the data set on Enterovirus [3], 0.52 µM (≈ 0.161 µg/mL); with Enterovirus [5], 0.97 µM (≈ 0.3 µg/mL).
As for `O=[N+]([O-])c1ccc(Oc2ccc(Cl)c(Cl)c2)cc1`, in the data set on HeLa, the Toxicity is 352 µM. For the same molecule, the values for the Relative activity in the data set with Coxsackievirus [1], in the data set with Enterovirus [4] and in the data set on Enterovirus [6] were 5.9, 2.4 and 5.6, respectively. The values for the MIC50 against Coxsackievirus [2], against Enterovirus [3] and with Enterovirus [5] were 0.88 µM (≈ 0.25 µg/mL), 22 µM (≈ 6.25 µg/mL) and 4.6 µM (≈ 1.31 µg/mL), respectively. The Inhibition with Enterovirus [7] came to 65%. This molecule registered an inhibition at 50 µg/mL in the data set on Enterovirus [8] of 30%.
`N#Cc1cc([N+](=O)[O-])ccc1Oc1ccccc1` registered a Toxicity in the data set with HeLa of more than 42 µM. Besides, the Relative activity stood at 0.96 with Coxsackievirus [1], 3.8 in the data set with Enterovirus [4] and 3.8 with Enterovirus [6]. Besides, the MIC50 with Coxsackievirus [2] worked out at 2.7 µM (≈ 0.649 µg/mL); in the data set with Enterovirus [3] it was 5.4 µM (≈ 1.3 µg/mL); in the data set with Enterovirus [5] it was 5.4 µM (≈ 1.3 µg/mL).
In the data set with HeLa, `CS(=O)(=O)c1ccc(Oc2ccc(Cl)c(Cl)c2)cc1` displayed a Toxicity of 158 µM. The Relative activity came out at 3.2 in the data set on Coxsackievirus [1], 32.8 in the data set on Enterovirus [4] and 32.8 in the data set on Enterovirus [6]. For the same molecule, the MIC50 with Coxsackievirus [2] turned out to be 4.1 µM (≈ 1.3 µg/mL); against Enterovirus [3], 0.79 µM (≈ 0.251 µg/mL); in the data set with Enterovirus [5], 0.79 µM (≈ 0.251 µg/mL). In the data set with Enterovirus [7], the Inhibition was determined as 85%. Also, in the data set on Enterovirus [8], at 50 µg/mL the inhibition was 10%.
As to `N#Cc1cc([N+](=O)[O-])ccc1Oc1cccc2ccccc12`, the Toxicity with HeLa was more than 172 µM. Moreover, the Relative activity in the data set on Coxsackievirus [1] was 1.2; in the data set on Enterovirus [4], 11.8; in the data set on Enterovirus [6], 6. For the same molecule, the MIC50 against Coxsackievirus [2] came out at 10.8 µM (≈ 3.14 µg/mL); against Enterovirus [3], 1.1 µM (≈ 0.319 µg/mL); against Enterovirus [5], 4.3 µM (≈ 1.25 µg/mL).
For `COc1ccc(Oc2ccc(S(C)(=O)=O)cc2)cc1`, the Toxicity with HeLa was more than 180 µM. In addition, the values for the Relative activity in the data set with Coxsackievirus [1], in the data set on Enterovirus [4] and with Enterovirus [6] were 0.29, 0.58 and 0.58, respectively. Further, the MIC50 was 90 µM (≈ 25 µg/mL) in the data set with Coxsackievirus [2], 45 µM (≈ 12.5 µg/mL) in the data set on Enterovirus [3] and 22.5 µM (≈ 6.26 µg/mL) against Enterovirus [5].
